# Source: ChEMBL document CHEMBL1131103, “Synthesis and biological evaluation of 2-acyl analogues of paclitaxel (Taxol)” (J Med Chem, 1998)
# Tests used:
# Burkitts lymphoma cell = assay: Cytotoxic activity against was measured human Burkitt lymphoma cell lines.; format: functional, cell-based
# How it was run: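 CA46 Burkitt lymphoma cells in 5.0-mL suspension culture, counted after 24 h at 37 °C under 5% CO₂. IC₅₀ = drug concentration halving the increase in cell number. Highest concentration 100 nM. At least two independent experiments.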
# Bos taurus [1] = species on record: Bos taurus; assay: Polymerizing activity of tubulin in glutamate against bovine brain tubulin homogenate was measured at 0.4 M concentrations; format: functional
# How it was run: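 Purified, electrophoretically homogeneous bovine brain tubulin assembled at room temperature without GTP or Mg²⁺ in 0.4 M monosodium glutamate (from 2 M stock, pH 6.6). Polymer pelleted by centrifugation. IC₅₀ = drug concentration lowering supernatant protein by 50% versus no-drug control. Up to 40 µM. At least three independent experiments, or at least two where IC₅₀ exceeded 40 µM.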
# Bos taurus [2] = species on record: Bos taurus; assay: Polymerizing activity of tubulin in glutamate against bovine brain tubulin homogenate was measured at 0.8M concentrations; format: functional
# How it was run: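 Bovine brain tubulin, purified to electrophoretic homogeneity, in 0.8 M monosodium glutamate (from 2 M stock, pH 6.6), room temperature, no GTP. Polymer removed by centrifugation. IC₅₀ = concentration reducing supernatant protein by 50% relative to drug-free control. Maximum 40 µM. At least three independent experiments, or at least two for IC₅₀ over 40 µM.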
# [3] = system: Panel colon (Carcinoma cell lines); assay: Cytotoxic activity was measured against human colon carcinoma cell lines; format: functional, cell-based
# How it was run: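 HCT116 colon carcinoma monolayers in 96-well plates, 48 h at 37 °C under 5% CO₂. Cell protein measured. IC₅₀ = concentration giving 50% inhibition of the increase in cell protein.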
# Bos taurus [4] = species on record: Bos taurus; assay: Polymerizing activity of microtubule protein against the twice cycled microtubule protein; format: functional
# How it was run: (§1)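 Twice-cycled microtubule protein, stored in liquid nitrogen, at 1.0 mg/mL final in 0.1 M MES, 1 mM EGTA, 0.5 mM MgCl₂, pH 6.6, 37 °C, no GTP. Compound at 2.5, 5.0 and 10 µM. Absorbance read every 10 s and initial linear slopes taken. EC0.01 = interpolated concentration giving an initial slope of 0.01 A unit/min.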
# [5] = system: Panel ovarian (Carcinoma cell lines); assay: Cytotoxic activity was measured against human Ovarian carcinoma cell lines; format: functional, cell-based
# How it was run: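 Ovarian carcinoma line 1A9, a subclone of A2780, grown as monolayers in 96-well plates for 96 h at 37 °C, 5% CO₂. Cell protein quantitated (Skehan method). IC₅₀ = concentration inhibiting the increase in cell protein by 50%.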
# ptx-10/22 = assay: Relative resistance was measured against human paclitaxel-resistant cell lines; format: functional, cell-based; settings: 1A9(PTX22)
# Bos taurus [6] = species on record: Bos taurus; assay: Polymerizing activity of microtubule protein.; format: functional; how it was run: as §1
SMILES,IC50 (Burkitts lymphoma cell),IC50 (Bos taurus [1]),IC50 (Bos taurus [2]),IC50 [3],EC0.01 (relative to paclitaxel) (Bos taurus [4]),IC50 [5],relative resistance (ptx-10/22),EC0.01 (relative to paclitaxel) (Bos taurus [6])
CC(=O)O[C@H]1C(=O)[C@@]2(C)[C@H]([C@H](OC(=O)c3cc(F)c(F)cc3F)[C@]3(O)C[C@H](OC(=O)[C@H](O)[C@@H](NC(=O)c4ccccc4)c4ccccc4)C(C)=C1C3(C)C)[C@]1(OC(C)=O)CO[C@@H]1C[C@@H]2O,1 relative to paclitaxel,> 1.7 relative to paclitaxel,3.1 relative to paclitaxel,1.9 relative to paclitaxel,1.5,3.1 relative to paclitaxel,0.48,
CC(=O)O[C@H]1C(=O)[C@@]2(C)[C@H]([C@H](OC(=O)c3cc(F)c(F)c(F)c3)[C@]3(O)C[C@H](OC(=O)[C@H](O)[C@@H](NC(=O)c4ccccc4)c4ccccc4)C(C)=C1C3(C)C)[C@]1(OC(C)=O)CO[C@@H]1C[C@@H]2O,1.3 relative to paclitaxel,> 1.7 relative to paclitaxel,4.7 relative to paclitaxel,3.4 relative to paclitaxel,1.8,3.2 relative to paclitaxel,0.62,
CC(=O)O[C@H]1C(=O)[C@@]2(C)[C@H]([C@H](OC(=O)c3cccc([N+](=O)[O-])c3)[C@]3(O)C[C@H](OC(=O)[C@H](O)[C@@H](NC(=O)c4ccccc4)c4ccccc4)C(C)=C1C3(C)C)[C@]1(OC(C)=O)CO[C@@H]1C[C@@H]2O,1 relative to paclitaxel,> 1.7 relative to paclitaxel,1.6 relative to paclitaxel,0.88 relative to paclitaxel,0.69,1.3 relative to paclitaxel,0.76,
CCOc1cccc(C(=O)O[C@H]2[C@@H]3[C@]4(OC(C)=O)CO[C@@H]4C[C@H](O)[C@@]3(C)C(=O)[C@H](OC(C)=O)C3=C(C)[C@@H](OC(=O)[C@H](O)[C@@H](NC(=O)c4ccccc4)c4ccccc4)C[C@]2(O)C3(C)C)c1,1 relative to paclitaxel,1.4 relative to paclitaxel,1.2 relative to paclitaxel,1.6 relative to paclitaxel,,1.7 relative to paclitaxel,0.37,1.1
COc1ccccc1C(=O)O[C@H]1[C@@H]2[C@]3(OC(C)=O)CO[C@@H]3C[C@H](O)[C@@]2(C)C(=O)[C@H](OC(C)=O)C2=C(C)[C@@H](OC(=O)[C@H](O)[C@@H](NC(=O)c3ccccc3)c3ccccc3)C[C@]1(O)C2(C)C,0.67 relative to paclitaxel,> 1.7 relative to paclitaxel,1.2 relative to paclitaxel,1.9 relative to paclitaxel,1.5,1.4 relative to paclitaxel,0.95,
CC(=O)O[C@H]1C(=O)[C@@]2(C)[C@H]([C@H](OC(=O)c3cc(N=[N+]=[N-])cc(N=[N+]=[N-])c3)[C@]3(O)C[C@H](OC(=O)[C@H](O)[C@@H](NC(=O)c4ccccc4)c4ccccc4)C(C)=C1C3(C)C)[C@]1(OC(C)=O)CO[C@@H]1C[C@@H]2O,1 relative to paclitaxel,> 1.7 relative to paclitaxel,4 relative to paclitaxel,1.6 relative to paclitaxel,0.67,1.3 relative to paclitaxel,0.4,
CC(=O)O[C@H]1C(=O)[C@@]2(C)[C@H]([C@H](OC(=O)c3cccc(I)c3)[C@]3(O)C[C@H](OC(=O)[C@H](O)[C@@H](NC(=O)c4ccccc4)c4ccccc4)C(C)=C1C3(C)C)[C@]1(OC(C)=O)CO[C@@H]1C[C@@H]2O,2.3 relative to paclitaxel,> 1.7 relative to paclitaxel,3.1 relative to paclitaxel,0.85 relative to paclitaxel,0.79,1.6 relative to paclitaxel,0.35,
CC(=O)O[C@H]1C(=O)[C@@]2(C)[C@H]([C@H](OC(=O)c3cccc(OC(C)C)c3)[C@]3(O)C[C@H](OC(=O)[C@H](O)[C@@H](NC(=O)c4ccccc4)c4ccccc4)C(C)=C1C3(C)C)[C@]1(OC(C)=O)CO[C@@H]1C[C@@H]2O,1.3 relative to paclitaxel,> 1.7 relative to paclitaxel,> 8.9 relative to paclitaxel,17 relative to paclitaxel,> 140,15 relative to paclitaxel,0.29,
COc1cc(OC)cc(C(=O)O[C@H]2[C@@H]3[C@]4(OC(C)=O)CO[C@@H]4C[C@H](O)[C@@]3(C)C(=O)[C@H](OC(C)=O)C3=C(C)[C@@H](OC(=O)[C@H](O)[C@@H](NC(=O)c4ccccc4)c4ccccc4)C[C@]2(O)C3(C)C)c1,1 relative to paclitaxel,> 1.7 relative to paclitaxel,4.7 relative to paclitaxel,5.4 relative to paclitaxel,2.6,3.3 relative to paclitaxel,0.57,
